Reference: article PMC3157043 (Nuclear medicine and biology, 2011)
Each block holds one compound with its values, some of them ahead of it.

What was measured:
A2A = details: cited from earlier work
adenosine A2A = adenosine A2A (Rattus norvegicus, UniProt P30543); assay: In vitro autoradiography of rat brain slices; format: binding; details: 90 min incubation, 2.3 MBq tracer, phosphor imaging
A2A receptor [1] = biological target: T1, A2A receptor (Rattus norvegicus, UniProt P30543); assay: Ex vivo brain autoradiography / in vivo blocking; details: 30 min after i.v. injection of 12.9 MBq, 50 µm slices
[2] = In vivo biodistribution in normal rats; parameters: species or system rat
Procedure, shortened: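 Non-lesioned male SD rats received ~11.1 MBq (300 µCi)/rat radiotracer i.v. in saline. They were killed by CO2 asphyxiation at 30 (n = 4), 60 (n = 4) or 120 min (n = 6). Brain, blood and other tissues were wet-weighed and gamma-counted, and uptake was expressed as %ID/g. Data are mean ± SEM, with means compared by 1-way ANOVA.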

A2A receptor [3] = biological target: T1, A2A receptor; assay: PET kinetic experiment in normal rats; format: in vivo
Procedure, shortened: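 Unlesioned male SD rats, age-matched to 13–14-week lesioned rats, were imaged on an Inveon microPET under isoflurane (2–3% v/v in O2). Each received […]/rat radiotracer i.v. in saline, followed by a 30 min list-mode emission scan. Caudate-putamen ROI mean pixel values were converted to counts/g/min (1 g/mL density) and divided by injected dose to give %ID/g, reported as mean ± SEM.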

A2A receptor [4] = biological target: T1, A2A receptor; assay: PET kinetic experiment in unilaterally 6-OHDA-lesioned rats; format: in vivo
[5] = In vitro metabolism in cryopreserved rat hepatocytes; format: in vitro ADME; details: rat hepatocyte incubation
[6] = normal rats; cited from earlier work

T1 sequence (P30543 whole entry): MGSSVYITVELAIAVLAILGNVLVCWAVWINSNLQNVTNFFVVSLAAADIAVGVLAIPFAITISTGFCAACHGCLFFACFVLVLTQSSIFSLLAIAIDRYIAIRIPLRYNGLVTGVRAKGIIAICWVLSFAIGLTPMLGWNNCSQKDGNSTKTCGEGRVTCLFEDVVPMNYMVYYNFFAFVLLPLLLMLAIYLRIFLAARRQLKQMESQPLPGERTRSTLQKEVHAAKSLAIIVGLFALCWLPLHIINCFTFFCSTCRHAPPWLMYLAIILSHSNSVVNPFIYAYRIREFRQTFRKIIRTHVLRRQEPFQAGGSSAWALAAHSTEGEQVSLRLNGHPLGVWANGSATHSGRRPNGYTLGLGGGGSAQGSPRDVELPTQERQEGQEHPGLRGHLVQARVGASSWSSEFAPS
adenosine A2A, sequence (P30543 whole entry): as above

SMILES: Nc1nc2c(cnn2CCCc2ccc(OCCF)cc2)c2nc(-c3ccco3)nn12 [MRS5425, 7-(3-(4-(2-fluoroethoxy)phenyl)propyl)-2-(furan-2-yl)-7H-pyrazolo[4,3-e][1,2,4]triazolo[1,5-c]pyrimidin-5-amine]
selectivity over A1 and A3 (A2A; A2A versus A1 and A3): 1000 fold | Ki (A2A; read-out: Ki for A2A): 0.0124 µM

primary accumulation (tissues) ([2]; 30, 60, 120 min biodistribution): intestine and urine | uptake in striatum ([2]; 30 min after i.v. injection, n = 4, mean ± SEM): 0.25 ± 0.09 %ID/g | uptake in striatum ([2]; 60 min after i.v. injection, n = 4, mean ± SEM): 0.35 ± 0.10 %ID/g | uptake in striatum ([2]; 120 min after i.v. injection, n = 6, mean ± SEM): 0.13 ± 0.03 %ID/g | uptake in striatum compared to blood ([2]; at 30 and 60 min): ~ 2 fold | bone uptake in imaging studies (A2A receptor [3]; PET imaging in rats, marker of defluorination): not observed | plateau of striatal %ID/g held until (A2A receptor [3]; normal rats): 3.5 min | striatal uptake versus cortical and other regions (A2A receptor [3]; normal rats, PET images): significantly higher uptake | time of decline to 75% of peak %ID/g (A2A receptor [3]; normal rats, striatum TAC): about 6 min | time of maximum striatal ROI-derived %ID/g (A2A receptor [3]; normal rats, striatum TAC): 90 s | plateau maintained after maximum (A2A receptor [3]; normal rats, striatum TAC, additional time after 90 sec): 2 min | %ID/g values compared with [11C]-SCH442416 in monkeys (A2A receptor [3]; rat striatum versus 0.035 %ID/mL in monkeys): ~ 20 fold | plateau of striatal %ID/g held until (A2A receptor [4]; 6-OHDA rats): 4.5 min | plateau maintained after peak (A2A receptor [4]; 6-OHDA-lesioned rats, saline): about 3 min | time of peak baseline striatal %ID/g (A2A receptor [4]; 6-OHDA-lesioned rats, saline, both lesioned and intact sides): 90 s | %ID/g in lesioned side compared to intact side (A2A receptor [4]; saline baseline, after plateau to 30 min, p < 0.05): significantly higher | defluorination [5]: evidence for defluorination | metabolite observed ([5]; HPLC-MS, m/z +16, believed N-oxidation): a major fluorine-containing metabolite
SMILES: Nc1nc2c(cnn2CCCc2ccc(OCC[18F])cc2)c2nc(-c3ccco3)nn12 [[^18F]-MRS5425, 7-(3-(4-(2-[^18F]fluoroethoxy)phenyl)propyl)-2-(furan-2-yl)-7H-pyrazolo[4,3-e][1,2,4]triazolo[1,5-c]pyrimidin-5-amine]
radioactivity binding on coronal brain slices (adenosine A2A): radioactivity binding (dark area in Fig 1 b) in the caudate-putamen (striatum) nucleus bilaterally | ex vivo radioactivity binding in brain slices (A2A receptor [1]): radioactivity binding in the striatal region bilaterally

SMILES: [11CH3]Oc1ccc(CCCn2ncc3c2nc(N)n2nc(-c4ccco4)nc32)cc1 [[^11C]-SCH442416]
time of maximum radioactivity accumulation in striatum [6]: 5 min | time to reach 50% of peak striatal %ID/g [6]: ≤ 25 min | time to reach lowest striatal %ID/g [6]: ≤ 60 min
